Activity calls are given as the source filed them. No cut-off for these calls is given here.
What was measured:
[1] = system: Mus musculus; test: Effective dose required to prevent reserpine ptosis in mice, administered orally; type: functional; details: po
Procedure, shortened: (§1)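 Male Swiss-Webster or Harlan ICR mice, five per dose. Drug in saline given po or ip per line. Reserpine 2.5 mg/kg ip 30 min later. Complete absence of ptosis at 45 min after reserpine scored as positive. ED50 by Litchfield-Wilcoxon or Horn method, with 95% confidence intervals.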

[2] = system: Mus musculus; test: Effective dose against yohimbine hydrochloride induced lethality in mice, administered intraperitoneally; type: functional; details: ip
Procedure, shortened: (§2)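 Male Swiss-Webster or Swiss ND/4 mice, 20-24 g, randomized into groups of 10 and housed five per cage. Test drug in saline given ip, with a saline control group. Yohimbine hydrochloride 20 mg/kg sc was given 30 min later, and mice were then reaggregated.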

[3] = system: Mus musculus; test: Effective dose required to prevent reserpine ptosis in mice, administered intraperitoneally; type: functional; details: ip; procedure, shortened: as §1
[4] = system: Mus musculus; test: Effective dose required to potentiate yohimbine hydrochloride induced lethality in mice, administered intraperitoneally; type: functional; details: ip; procedure, shortened: as §2
[5] = system: Mus musculus; test: Effective dose required to prevent reserpine ptosis in mice, administered orally(po); NA=Not active at 100 mg/kg; type: functional, organism-based; parameters: dose 100 mg/kg; procedure, shortened: as §1
[6] = system: Mus musculus; test: Effective dose required to prevent reserpine ptosis in mice, administered orally(po); type: functional; procedure, shortened: as §1
[7] = system: Mus musculus; test: Effective dose required to prevent reserpine ptosis in mice administered orally; type: functional; details: po; procedure, shortened: as §1
[8] = system: Mus musculus; test: Effective dose required to prevent reserpine ptosis in mice administered intraperitoneally; type: functional; details: ip; procedure, shortened: as §1
[9] = system: Mus musculus; test: Effective dose required to prevent reserpine ptosis in mice, administered intraperitoneally.; type: functional, organism-based; procedure, shortened: as §1
[10] = system: Mus musculus; test: Effective dose required to prevent reserpine ptosis in mice, administered po; NA=Not active; type: functional, organism-based; procedure, shortened: as §1
[11] = system: Mus musculus; test: Effective dose required to potentiate yohimbine hydrochloride induced lethality in mice, administered intraperitoneally; NA=Not active; type: functional, organism-based
Procedure, shortened: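 Male Swiss-Webster or Swiss ND/4 mice, 20-24 g, randomized into groups of 10 and aggregated five per cage. Test drug in saline given ip, with a saline control group. Yohimbine HCl (20 mg/kg, sc) injected 30 min later, then mice reaggregated.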

[12] = system: Mus musculus; test: Effective dose required to prevent reserpine ptosis in mice, administered (po)orally; type: functional; procedure, shortened: as §1
[13] = system: Mus musculus; test: Effective dose required to prevent reserpine ptosis in mice, administered orally; NA=Not active at 100 mg/kg; type: functional, organism-based; parameters: dose 100 mg/kg; procedure, shortened: as §1
[14] = system: Mus musculus; test: Effective dose required to prevent reserpine ptosis in mice, administered intraperitoneally; NA=Not active at 46 mg/Kg; type: functional, organism-based; procedure, shortened: as §1
[15] = Therapeutic index administered perorally in mouse; type: organism-based; details: in vivo, po, read-out: Therapeutic index
Procedure, shortened: (§3)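 Index from mouse LD50 over reserpine-ptosis ED50 by the same route. […] Deaths recorded at 1 and 24 h; Litchfield-Wilcoxon calculation.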

[16] = Therapeutic index administered intraperitoneally in mouse; type: organism-based; details: in vivo, ip, read-out: Therapeutic index; procedure, shortened: as §3
[17] = Lethal dose in mouse i.p.; type: toxicity, organism-based; details: in vivo, ip
Procedure, shortened: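 Male Swiss-Webster albino mice, 20-24 g, in groups of five. Each group received one dose ip in saline (prepared 30 min before injection) at 10 mL/kg. Mice were held singly for about 5 h, then housed together with food and water. Deaths were counted at 1 and 24 h. LD50 by Litchfield-Wilcoxon.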

[18] = Lethal dose in mouse p.o.; type: toxicity, organism-based; details: in vivo, po
[19] = system: Mus musculus; test: Effective dose required to prevent reserpine ptosis in mice, administered orally (po); type: functional; procedure, shortened: as §1
[20] = system: Mus musculus; test: Electrical shock aggression was evaluated in mice, administered intraperitoneally; NA means no aggression blockade at 46.4 mg/kg; type: functional, organism-based; parameters: dose 46.4 mg/kg
Procedure, shortened: (§4)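 Pairs of mice placed under an inverted 1000 cm3 beaker and shocked through the floor grid (3 mA, 3 Hz) for 2 min. Drug given ip 30 min before testing; scored all-or-none against a saline group. Fighting counted as inhibited when mean attacks fell 1.5 SD below the vehicle mean.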

[21] = system: Mus musculus; test: Electrical shock aggression was evaluated in mice, administered intraperitoneally; type: functional; details: ip; procedure, shortened: as §4
[22] = system: Mus musculus; test: Effective dose required to prevent reserpine ptosis in mice, administered intraperitoneally; NA=Not active at 100 mg/kg; type: functional, organism-based; parameters: dose 100 mg/kg; procedure, shortened: as §1
[23] = system: Mus musculus; test: Effective dose required to prevent reserpine ptosis in mice administered intraperitoneally; NA=Not active; type: functional, organism-based; procedure, shortened: as §1
[24] = system: Mus musculus; test: Effective dose required to prevent reserpine ptosis in mice administered (po)orally; NA=Not active; type: functional, organism-based; procedure, shortened: as §1

Cl.N=C(Cc1ccc2ccccc2c1)N1CCCCC1
ED50 [1]: 11 mg/kg

C/N=C(\NC)C(c1ccc(Cl)cc1)c1ccc(Cl)cc1.Cl
ED50 [2]: 27.2 mg/kg
ED50 [3]: 2.4 mg/kg

CC/N=C(/Cc1cccc(C(F)(F)F)c1)NCC.Cl
ED50 [3]: 5.1 mg/kg
ED50 [4]: 12.8 mg/kg

COc1ccc2cc(CC(=N)N3CCCC3)ccc2c1
ED50 [5]: inactive

Cl.N=C(Cc1ccc2ccccc2c1Cl)N1CCN(c2ccccc2)CC1
ED50 [6]: 16.2 mg/kg

N=C(Cc1ccc2ccccc2c1Cl)N1CCN(Cc2ccccc2)CC1
ED50 [5]: inactive

COc1ccccc1N1CCN(C(=N)Cc2ccc3ccccc3c2)CC1
ED50 [5]: inactive

Cl.N=C(Cc1ccc2ccccc2c1)N1CCCCCC1
ED50 [7]: 11 mg/kg

C/N=C(/COc1ccccc1)NC.Cl
ED50 [8]: 1.1 mg/kg
ED50 [4]: 2.2 mg/kg

Cl.N=C(Cc1ccc2ccccc2c1Cl)N1CCOCC1
ED50 [6]: 15 mg/kg

Cl.N=C(Cc1ccc2ccccc2c1Cl)N1CCC(Cc2ccccc2)CC1
ED50 [1]: 19.6 mg/kg

CC/N=C(/COc1cc(Cl)c(Cl)cc1Cl)NCC
ED50 [9]: inactive

C/N=C(/Cc1cc2ccccc2cc1C)NC
ED50 [10]: inactive
ED50 [9]: inactive

C/N=C(/Cc1ccc2cc(OC)ccc2c1)NC.Cl
ED50 [11]: inactive
ED50 [1]: 23.7 mg/kg
ED50 [3]: 19 mg/kg

CC/N=C(/Cc1ccc(Cl)cc1Cl)NCC
ED50 [9]: inactive

COc1ccc(CC/N=C(/N)Cc2ccc3ccccc3c2)cc1OC
ED50 [5]: inactive

CC/N=C(/COc1ccc(Cl)c(Cl)c1)NCC.Cl
ED50 [3]: 3.3 mg/kg
ED50 [4]: 3.5 mg/kg

CC/N=C(/Cc1ccc2ccccc2c1)NCC.Cl
ED50 [3]: 19.6 mg/kg
ED50 [4]: 19.6 mg/kg
ED50 [6]: 31 mg/kg

CC1CN(C(=N)Cc2ccc3ccccc3c2)CC(C)O1.Cl (centres undefined)
ED50 [12]: 28.7 mg/kg

CC/N=C(/Cc1ccc(Br)cc1)NCC.Cl
ED50 [3]: 2.8 mg/kg
ED50 [4]: 2.7 mg/kg

Cl.N=C(Cc1ccc2ccccc2c1Cl)N1CCCC1
ED50 [1]: 2.9 mg/kg

Cl.N=C(Cc1ccc2ccccc2c1Cl)N1CCN(c2cccc(Cl)c2)CC1
ED50 [6]: 16.2 mg/kg

C/N=C(/Cc1ccc2cc(O)ccc2c1)NC.Cl
ED50 [12]: 23.7 mg/kg

Cc1ccc(C/N=C(/N)Cc2ccc3ccccc3c2)c(C)c1
ED50 [13]: inactive

Cl.N=C(Cc1ccc2ccccc2c1)N1CCOCC1
ED50 [12]: 17.1 mg/kg

N=C(Cc1ccc2ccccc2c1)N1CCN(c2ccccc2)CC1
ED50 [5]: inactive

CN1CCN(C(=N)Cc2ccc3ccccc3c2)CC1.Cl
ED50 [12]: 14.7 mg/kg

C/N=C(/Cc1ccc2ccccc2c1Cl)NC.Cl
ED50 [3]: 11 mg/kg
ED50 [4]: 26.1 mg/kg
ED50 [12]: 15 mg/kg

C/N=C(/Cc1ccc2cc(C)ccc2c1)NC.Cl
ED50 [11]: inactive
ED50 [1]: 31.6 mg/kg
ED50 [3]: 19.6 mg/kg

CC/N=C(/Cc1cc(Cl)c(Cl)cc1Cl)NCC
ED50 [14]: inactive

Cl.N=C(Cc1ccc2ccccc2c1)N1CCCC1
ED50 [12]: 11 mg/kg

Cl.N=C(Cc1ccc2ccccc2c1Cl)N1CCC(c2ccccc2)CC1
ED50 [1]: 8.8 mg/kg

C/N=C(\NC)c1ccc(Cl)cc1.Cl
selectivity ratio [15]: 32
ED50 [3]: 6.8 mg/kg
selectivity ratio [16]: 16
LD50 [17]: 108 mg/kg
ED50 [4]: 6 mg/kg
LD50 [18]: 200 mg/kg
ED50 [19]: 6.2 mg/kg

C/N=C(/Cc1ccc([N+](=O)[O-])cc1)NC.Cl
selectivity ratio [15]: 213
ED50 [3]: 3.2 mg/kg
selectivity ratio [16]: 67
ED50 [20]: inactive
LD50 [17]: 215 mg/kg
ED50 [4]: 20 mg/kg
ED50 [12]: 3.2 mg/kg
LD50 [18]: 681 mg/kg

Cl.Cl.N=C(Cc1ccc2ccccc2c1)NCCN1CCOCC1
ED50 [12]: 14.7 mg/kg

CC/N=C(/Cc1ccc(F)cc1)NCC
ED50 [9]: inactive

CC/N=C(/Cc1c(Cl)ccc(Cl)c1Cl)NCC
ED50 [9]: inactive

Cl.N=C(Cc1ccc2ccccc2c1Cl)N1CCC(O)(c2ccccc2)CC1
ED50 [6]: 24.5 mg/kg

CCC(=O)C1(c2ccccc2)CCN(C(=N)Cc2ccc3ccccc3c2)CC1
ED50 [5]: inactive

Cl.N=C(Cc1ccc2ccccc2c1)N1CCC(N2CCCCC2)CC1
ED50 [12]: 40.8 mg/kg

Cl.N=C(Cc1ccc2ccccc2c1Cl)N1CCC(O)(c2ccc(Cl)cc2)CC1
ED50 [6]: 10.8 mg/kg

CN(C)CCCN1c2ccccc2CCc2ccccc21 [IMIPRAMINE]
ED50 [3]: 13 mg/kg
ED50 [21]: 23 mg/kg
ED50 [4]: 0.7 mg/kg
ED50 [12]: 14 mg/kg

C/N=C(/Cc1ccc2ccccc2c1)NC.Cl [NAPACTADINE HYDROCHLORIDE]
selectivity ratio [15]: 34
ED50 [3]: 12.6 mg/kg
selectivity ratio [16]: 5
LD50 [17]: 68.1 mg/kg
ED50 [21]: 12.6 mg/kg
ED50 [4]: 0.8 mg/kg
ED50 [6]: 17.1 mg/kg
LD50 [18]: 584 mg/kg

C/N=C(/Cc1ccc(OC)c(OC)c1)NC
ED50 [9]: inactive

C/N=C(/Cc1ccc(C)cc1)NC
ED50 [9]: inactive

C/N=C(\NC)c1ccccc1.Cl
ED50 [3]: 0.8 mg/kg
ED50 [4]: 4 mg/kg

C/N=C(/Cc1ccc2ccccc2c1O)NC.Cl
ED50 [12]: 26.1 mg/kg

CC(C)/N=C(/Cc1ccc2ccccc2c1)NC(C)C
ED50 [22]: inactive
ED50 [13]: inactive

CCC/N=C(/COc1ccccc1)NCCC
ED50 [23]: inactive

CC/N=C(/Cc1cccc(C)c1)NCC
ED50 [9]: inactive

CC/N=C(/Cc1c(Cl)cccc1Cl)NCC
ED50 [9]: inactive

Cl.N=C(Cc1ccc2ccccc2c1)N1CCC(c2ccccc2)CC1
ED50 [1]: 14.7 mg/kg

CN(CCO)C(=N)Cc1ccc2ccccc2c1.Cl
ED50 [12]: 19.6 mg/kg

C/N=C(/Cc1ccc(-c2ccccc2)cc1)NC
ED50 [9]: inactive

C/N=C(/COc1ccc(Cl)cc1Cl)NC.Cl
ED50 [3]: 7.5 mg/kg

COc1ccc2cc(CC(=N)N3CCC(c4ccccc4)CC3)ccc2c1
ED50 [5]: inactive

CC/N=C(/Cc1ccc(Cl)c(Cl)c1)NCC.Cl
selectivity ratio [15]: 7
ED50 [3]: 9.3 mg/kg
selectivity ratio [16]: 3
ED50 [20]: inactive
LD50 [17]: 31.6 mg/kg
ED50 [4]: 6 mg/kg
ED50 [12]: 12.6 mg/kg
LD50 [18]: 90 mg/kg

CC/N=C(/Cc1cccc2ccccc12)NCC
ED50 [9]: inactive

CC(C)/N=C(/N)Cc1ccc2ccccc2c1
ED50 [5]: inactive

Cl.N=C(Cc1ccc2ccccc2c1)N1CCC(O)(Cc2ccccc2)CC1
ED50 [6]: 22.5 mg/kg

Cl.Cl.N=C(Cc1ccc2ccccc2c1Cl)NCCCN1CCOCC1
ED50 [6]: 3.2 mg/kg

CC/N=C(/Cc1ccc2ccccc2c1Cl)NCC.Cl
ED50 [2]: 41 mg/kg
ED50 [1]: 41 mg/kg
ED50 [22]: inactive

C/N=C(/Cc1c(O)ccc2ccccc12)NC
ED50 [24]: inactive

N=C(Cc1ccc2ccccc2c1Cl)N1CCN(C(c2ccccc2)c2ccccc2)CC1
ED50 [5]: inactive

CNC(=N)Cc1ccc2ccccc2c1.Cc1ccc(S(=O)(=O)O)cc1.Cl
ED50 [6]: 22.5 mg/kg

CC/N=C(/Cc1ccc2cc(C)ccc2c1)NCC
ED50 [22]: inactive
